Holding throughout (format): functional
A short description of assay [1]: Antiviral Activity against vesicular stomatitis virus in rabbit kidney cell. Conditions: Oryctolagus cuniculus.
The test system of assay [2] is FM3A. The assay can be described thus: Inhibitory activity against FM3A TK-/HSV-2 TK+ cell line. Conditions: Mus musculus, […] TK-/HSV-2 TK+; read-out: ID50 (the source's name). In short, it runs like this:
(§1)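 Tumour cells, (5-7.5) × 10^4 per well in growth medium, exposed to varying compound concentrations and allowed to proliferate 48 or 72 h at 37 °C in humidified CO2 atmosphere; cell counts by Coulter counter; value is 50% inhibitory dose. FM3A TK- and TK-/HSV-2 TK+ lines derived from FM3A/0 and grown in the same medium.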

Assay [3] is described as follows: Antiviral Activity against herpes simplex virus-1 (KOS) in rabbit kidney cell. Conditions: Oryctolagus cuniculus.
In assay [4] the test system is FM3A. The assay can be described thus: Inhibitory activity against FM3A/0 cell line. The conditions noted are these: Mus musculus, read-out: ID50 (the source's name). In short, it runs like this: as §1
Assay [5] in a line: Antiviral Activity against herpes simplex virus-2 (Lyons) in rabbit kidney cell. The conditions noted are these: Oryctolagus cuniculus.
A short description of assay [6]: Antiviral Activity against herpes simplex virus-1 (McIntyre) in rabbit kidney cell. The conditions noted are these: Oryctolagus cuniculus.
Assay [7] deals with FM3A. Kind of assay: Inhibitory activity against FM3A TK- cell line. The conditions noted are these: Mus musculus, read-out: ID50 (the source's name). In short, it runs like this:
as §1

A further assay has as its system L1210. The assay can be described thus: Inhibitory activity against L1210 cell line. Conditions: Mus musculus, read-out: ID50 (the source's name). In outline:
as §1

Assay [8] is described as follows: Antiviral Activity against herpes simplex virus-1 (F) in rabbit kidney cell. The conditions noted are these: Oryctolagus cuniculus.
Assay [9] can be described thus: Antiviral Activity against herpes simplex virus-1 TK- B2006 in rabbit kidney cell. Conditions: Oryctolagus cuniculus.
Assay [10] can be described thus: Antiviral Activity against herpes simplex virus-2 (G) in rabbit kidney cell. Conditions: Oryctolagus cuniculus.
Assay [11] is described as follows: Antiviral Activity against vaccinia virus in rabbit kidney cell. Conditions: Oryctolagus cuniculus.
The subject of the next assay is MOLT-4F. Kind of assay: Inhibitory activity against Molt/4F cell line. Conditions: Homo sapiens, read-out: ID50 (the source's name). In short, it runs like this:
as §1

The test system of another assay is Raji. Kind of assay: Inhibitory activity against Raji cell line. Conditions: Homo sapiens, read-out: ID50 (the source's name). In outline:
as §1

Assay [12] is described as follows: Antiviral Activity against herpes simplex virus-2 (196) in rabbit kidney cell. Conditions: Oryctolagus cuniculus.
The nature of assay [13]: Antiviral Activity against herpes simplex virus-1 TK- VMW 1837 in rabbit kidney cell. Conditions: Oryctolagus cuniculus.
The test system of assay [14] is Mus musculus. The assay can be described thus: Tested for the appearance of skin lesions or paralysis of the legs after 39 days when administered intraperitoneally at 100 mg/kg per day. Conditions: route intraperitoneal. In outline:
(§2)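 Athymic nu/nu mice, 25-30 days old, 15-20 g, inoculated intracutaneously in lumbosacral area with TK- HSV-1 VMW 1837, 10^5 CCID50 in 50 μL; intraperitoneal dosing 100 mg/kg per day, twice daily for 5 days from infection, in carboxymethylcellulose or water. Mean day of lesions/hind-leg paralysis and mean survival recorded over 39 days; survivors counted as 39-day.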

Assay [15] deals with Mus musculus. The assay can be described thus: Compound was evaluated in nu/nu mice infected with TK- HSV-1 (VMW-1837) to increase the mean survival time when administered intraperitoneally at 100 mg/kg per day after 39 days. The conditions noted are these: route intraperitoneal. In outline:
as §2

Assay [16] deals with Mus musculus. The assay can be described thus: Tested for the appearance of skin lesions or paralysis of the legs after 52 days when applied topically at 10% after 52 days. In outline: (§3)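 Athymic nu/nu mice, 25-30 days old, 15-20 g, inoculated intracutaneously in lumbosacral area with TK- HSV-1 VMW 1837, 10^5 CCID50 in 50 μL; topical 10% (v/v in DMSO) applied four times daily for 5 days from infection; DMSO placebo. Mean day of lesions/hind-leg paralysis and survival followed 52 days; survivors counted as 52-day.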

Assay [17] concerns Mus musculus. Kind of assay: Compound was evaluated in nu/nu mice infected with TK- HSV-1 (VMW-1837) to increase the mean survival time when applied topically at 10% after 52 days. In outline:
as §3

The structures appear in SMILES notation. In brackets after ≈: the same amount, converted by molar mass.

On to `CN1CCOP1(=O)OC[C@H]1O[C@@H](n2cc(/C=C/Br)c(=O)[nH]c2=O)C[C@@H]1O` (stereo partly specified), for which the MIC was greater than 400 µg/mL in assay [1]; 0.02 µg/mL (≈ 0.0442 µM) in assay [3]; 200 µg/mL (≈ 442 µM) in [5]; 0.04 µg/mL (≈ 0.0885 µM) in [6]; 0.07 µg/mL (≈ 0.155 µM) in assay [8]; greater than 400 µg/mL in [9]. Moreover, the MIC in assay [10] was 10 µg/mL (≈ 22.1 µM); in assay [11], 20 µg/mL (≈ 44.2 µM); in [12], greater than 400 µg/mL; in assay [13], greater than 400 µg/mL. The IC50 with FM3A [2] is 0.0008 µg/mL (≈ 0.00177 µM); in the assay on FM3A [4] it was 48 µg/mL (≈ 106 µM); in the assay on FM3A [7] it was 1.3 µg/mL (≈ 2.87 µM); with L1210 it was 90 µg/mL (≈ 199 µM); in the assay on MOLT-4F it was greater than 100 µg/mL; with Raji, greater than 100 µg/mL.

In the case of `Nc1nc2c(ncn2COCCO)c(=O)[nH]1` [ACYCLOVIR], the MIC is greater than 400 µg/mL in [1]; 0.2 µg/mL (≈ 0.888 µM) in assay [3]; 0.1 µg/mL (≈ 0.444 µM) in [5]; 0.2 µg/mL (≈ 0.888 µM) in assay [6]; 0.1 µg/mL (≈ 0.444 µM) in [8]; 20 µg/mL (≈ 88.8 µM) in [9]. The MIC in assay [10] turned out to be 0.02 µg/mL (≈ 0.0888 µM); in [11], 150 µg/mL (≈ 666 µM); in assay [12], 0.07 µg/mL (≈ 0.311 µM); in assay [13] it was 10 µg/mL (≈ 44.4 µM). The IC50 in the assay on FM3A [2] is 0.0009 µg/mL (≈ 0.004 µM); in the assay with FM3A [4] it was 17 µg/mL (≈ 75.5 µM); in the assay on FM3A [7] it was 0.62 µg/mL (≈ 2.75 µM); in the assay on L1210 it was 41 µg/mL (≈ 182 µM); in the assay with MOLT-4F, greater than 100 µg/mL; in the assay on Raji it was greater than 100 µg/mL. Moreover, the figures for the Activity in the assay with Mus musculus [14] and in the assay on Mus musculus [16] were 17.2 and 40.8, respectively. Besides, the Mean survival time worked out at 30.4 days in the assay with Mus musculus [15] and 46.2 days in the assay with Mus musculus [17].

On to `CN1CCOP1(=O)OCCOCn1cnc2c(O)nc(N)nc21` (stereo unspecified), for which the MIC is greater than 400 µg/mL in [1], 0.2 µg/mL (≈ 0.581 µM) in [3], 0.2 µg/mL (≈ 0.581 µM) in assay [10] and 400 µg/mL (≈ 1160 µM) in assay [11]. The IC50 in the assay with FM3A [4], in the assay with L1210, in the assay on MOLT-4F and in the assay on Raji was greater than 100 µg/mL in each case.

Regarding `CN1CC(CC2SCCCS2)OP1(=O)OC[C@H]1O[C@@H](n2cc(/C=C/Br)c(=O)[nH]c2=O)C[C@@H]1O` (stereo partly specified), the MIC in assay [1] was greater than 200 µg/mL; in assay [3], 200 µg/mL (≈ 342 µM); in assay [5], greater than 200 µg/mL; in assay [6], greater than 200 µg/mL; in assay [8], 150 µg/mL (≈ 257 µM); in assay [9], 150 µg/mL (≈ 257 µM). In addition, the MIC in assay [10] was 150 µg/mL (≈ 257 µM); in assay [11], 200 µg/mL (≈ 342 µM); in assay [12], greater than 200 µg/mL; in [13], 300 µg/mL (≈ 513 µM). For the same molecule, the IC50 in the assay on FM3A [2] is 0.018 µg/mL (≈ 0.0308 µM); in the assay on FM3A [4], 48 µg/mL (≈ 82.1 µM); in the assay on FM3A [7] it was 32 µg/mL (≈ 54.8 µM); with L1210, greater than 100 µg/mL; with MOLT-4F, greater than 100 µg/mL; in the assay with Raji it was greater than 100 µg/mL.

As for `O=c1[nH]c(=O)n([C@H]2C[C@H](O)[C@@H](CO)O2)cc1/C=C/Br` [BRIVUDINE], the MIC in [1] is greater than 400 µg/mL; in assay [3], 0.02 µg/mL (≈ 0.06 µM); in assay [5], 20 µg/mL (≈ 60 µM); in assay [6], 0.01 µg/mL (≈ 0.03 µM); in [8], 0.01 µg/mL (≈ 0.03 µM); in [9], 100 µg/mL (≈ 300 µM). For the same molecule, the MIC in assay [10] worked out at 2 µg/mL (≈ 6 µM); in assay [11] it was 7 µg/mL (≈ 21 µM); in [12], 100 µg/mL (≈ 300 µM); in [13], 300 µg/mL (≈ 901 µM). The IC50 in the assay with FM3A [2] was 0.0005 µg/mL (≈ 0.0015 µM); in the assay with FM3A [4] it was 9.4 µg/mL (≈ 28.2 µM); with FM3A [7], 0.31 µg/mL (≈ 0.931 µM); with L1210, 22 µg/mL (≈ 66 µM); with MOLT-4F it was greater than 100 µg/mL; with Raji, 73 µg/mL (≈ 219 µM). Besides, the figures for the Activity with Mus musculus [14] and in the assay on Mus musculus [16] were 10.2 and 8.2, respectively. The Mean survival time with Mus musculus [15] was found to be 33.8 days; in the assay on Mus musculus [17], 39.6 days.

On to `COC(CC1CN(C)P(=O)(OC[C@H]2O[C@@H](n3cc(/C=C/Br)c(=O)[nH]c3=O)C[C@@H]2O)O1)Sc1ccccc1` (stereo partly specified), for which the MIC in [1] was greater than 400 µg/mL; in assay [3], 0.1 µg/mL (≈ 0.162 µM); in [5], greater than 400 µg/mL; in assay [6], 0.4 µg/mL (≈ 0.647 µM); in [8] it was 0.1 µg/mL (≈ 0.162 µM); in assay [9], greater than 400 µg/mL. The MIC in assay [10] is greater than 400 µg/mL; in [11], no less than 400 µg/mL; in assay [12], greater than 400 µg/mL; in assay [13], greater than 400 µg/mL. In addition, the IC50 was 0.003 µg/mL (≈ 0.00485 µM) in the assay on FM3A [2]; 82 µg/mL (≈ 133 µM) in the assay on FM3A [4]; 12.4 µg/mL (≈ 20.1 µM) in the assay with FM3A [7]; greater than 100 µg/mL in the assay on L1210; greater than 100 µg/mL in the assay with MOLT-4F; greater than 100 µg/mL in the assay with Raji.

Source of the values: ChEMBL document CHEMBL1124895, “Synthesis and biological evaluation of some cyclic phosphoramidate nucleoside derivatives” (1990).
